According to article PMC6333101 (ACS chemical biology, 2018):
Like-named read-outs stand apart in the source and are kept apart here. Values belong to the compound of their own block, whether it stands above or below them.

How the values were obtained:
LRRK2 = LRRK2 (Homo sapiens, UniProt Q5S007); assay: LRRK2 kinase activity in vitro assay; type: biochemical
[1] = Variable temperature 1H NMR, interconversion of conformers; type: physicochemical
BRD4 (BD1) [2] = molecular target: T1, BRD4 (BD1) (Homo sapiens, UniProt O60885); assay: BRD4-1 AlphaScreen binding assay
[3] = test system: 797 NUT-midline carcinoma cells; assay: 797 NMC cell viability assay; type: cell-based; conditions: read-out: Viability IC50 (BRD4), Cell Titer Glo, 3 days, average of 3 replicates ± SD
Method in brief: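 797 NUT-midline carcinoma cells were seeded at 5,000 cells/well and exposed for 3 days to a range of test compound concentrations or DMSO. Relative cell number was read with Cell Titer Glo following the kit instructions. The methods state 6 replicates; the reported IC50 is the mean of 3 replicates ± SD.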

DCAMKL2 [4] = assay: DCAMKL2 biochemical enzyme assay; conditions: in vitro biochemical enzyme assays
ERK5 [5] = assay: Cellular assay of ERK5; type: cell-based, Human
ERK5 [6] = molecular target: ERK5 (Homo sapiens, UniProt Q13164); assay: ERK5 kinase activity in vitro assay; type: biochemical; conditions: for IC50: read-out: Enzymatic IC50 (ERK5), in vitro assay, average of 2 replicates ± SD
Chain of ERK5 (Homo sapiens, UniProt Q13164) (Q13164 whole entry): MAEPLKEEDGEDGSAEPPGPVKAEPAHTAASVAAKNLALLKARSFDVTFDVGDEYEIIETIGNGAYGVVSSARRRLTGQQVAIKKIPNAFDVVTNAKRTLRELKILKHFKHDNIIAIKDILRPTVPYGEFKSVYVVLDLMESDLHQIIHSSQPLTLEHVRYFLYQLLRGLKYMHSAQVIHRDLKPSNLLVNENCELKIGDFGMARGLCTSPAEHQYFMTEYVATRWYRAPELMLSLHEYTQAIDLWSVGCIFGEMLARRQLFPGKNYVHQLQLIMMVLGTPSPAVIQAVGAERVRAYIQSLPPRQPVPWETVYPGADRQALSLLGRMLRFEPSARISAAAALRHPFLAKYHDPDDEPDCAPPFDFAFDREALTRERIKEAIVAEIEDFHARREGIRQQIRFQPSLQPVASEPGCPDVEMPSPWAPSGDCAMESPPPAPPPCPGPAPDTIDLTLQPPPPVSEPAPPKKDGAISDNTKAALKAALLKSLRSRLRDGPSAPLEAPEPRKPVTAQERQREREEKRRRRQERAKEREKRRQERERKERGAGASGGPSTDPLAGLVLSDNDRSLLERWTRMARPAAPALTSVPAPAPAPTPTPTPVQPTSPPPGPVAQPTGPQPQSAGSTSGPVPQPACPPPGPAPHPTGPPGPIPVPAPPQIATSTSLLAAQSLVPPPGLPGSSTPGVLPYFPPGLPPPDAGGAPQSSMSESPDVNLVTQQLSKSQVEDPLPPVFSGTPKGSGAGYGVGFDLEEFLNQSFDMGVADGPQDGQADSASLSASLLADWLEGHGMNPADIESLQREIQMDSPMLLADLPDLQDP

BRD4 (BD1) [7] = molecular target: T1, BRD4 (BD1); assay: BRD4-1 AlphaScreen binding assay; remark: listed apart in the source
ERK5 [8] = assay: KinomeScan kinome profiling, ERK5; type: binding; conditions: 1 μM, panel of 468 human kinases
Method in brief: (§1)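 KinomeScan ScanMAX binding panel, single test compound concentration of 1 μM. A hit was defined as an Ambit score below 10%.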

DCAMKL2 [9] = molecular target: T2, DCAMKL2 (Homo sapiens, UniProt Q8N568); assay: KinomeScan kinome profiling, DCAMKL2; type: binding; conditions: 1 μM, panel of 468 human kinases
T2 sequence (Q8N568 1-766): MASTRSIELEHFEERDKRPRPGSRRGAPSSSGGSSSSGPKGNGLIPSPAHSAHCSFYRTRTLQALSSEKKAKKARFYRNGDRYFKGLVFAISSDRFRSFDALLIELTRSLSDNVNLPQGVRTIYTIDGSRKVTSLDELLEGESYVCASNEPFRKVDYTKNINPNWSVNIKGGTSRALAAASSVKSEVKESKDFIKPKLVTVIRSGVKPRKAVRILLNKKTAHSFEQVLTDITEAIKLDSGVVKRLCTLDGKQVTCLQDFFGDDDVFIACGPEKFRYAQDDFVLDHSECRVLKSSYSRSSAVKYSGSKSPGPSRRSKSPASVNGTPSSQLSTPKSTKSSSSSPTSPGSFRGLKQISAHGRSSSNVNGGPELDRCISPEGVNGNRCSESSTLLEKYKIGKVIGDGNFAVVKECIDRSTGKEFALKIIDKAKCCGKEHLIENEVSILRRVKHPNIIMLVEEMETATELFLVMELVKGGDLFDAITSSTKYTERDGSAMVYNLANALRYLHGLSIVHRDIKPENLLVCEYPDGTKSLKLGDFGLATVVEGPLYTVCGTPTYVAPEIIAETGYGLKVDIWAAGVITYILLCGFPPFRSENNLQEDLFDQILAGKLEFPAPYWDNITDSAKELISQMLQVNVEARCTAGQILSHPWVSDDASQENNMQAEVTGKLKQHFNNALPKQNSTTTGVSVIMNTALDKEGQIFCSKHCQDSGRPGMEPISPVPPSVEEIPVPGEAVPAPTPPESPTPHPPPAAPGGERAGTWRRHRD
Method in brief: as §1

panel of 32 bromodomains = assay: BROMOscan bromodomain profiling; type: binding; conditions: 10 μM
[10] = read-out: Biochemical IC50 (BRD4, μM) b, AlphaScreen, University of Oxford, average of 4 replicates ± SD
[11] = read-out: Enzymatic IC50 (LRRK2), Adapta assay format, average of 2 replicates ± SD
[12] = read-out: Biochemical IC50 (BRD4, μM) a, AlphaScreen, Dana-Farber, average of 2 replicates ± SE
[13] = Homo sapiens, HeLa, read-out: Cellular EC50 (ERK5, μM)

Chain of LRRK2 (Q5S007 whole entry): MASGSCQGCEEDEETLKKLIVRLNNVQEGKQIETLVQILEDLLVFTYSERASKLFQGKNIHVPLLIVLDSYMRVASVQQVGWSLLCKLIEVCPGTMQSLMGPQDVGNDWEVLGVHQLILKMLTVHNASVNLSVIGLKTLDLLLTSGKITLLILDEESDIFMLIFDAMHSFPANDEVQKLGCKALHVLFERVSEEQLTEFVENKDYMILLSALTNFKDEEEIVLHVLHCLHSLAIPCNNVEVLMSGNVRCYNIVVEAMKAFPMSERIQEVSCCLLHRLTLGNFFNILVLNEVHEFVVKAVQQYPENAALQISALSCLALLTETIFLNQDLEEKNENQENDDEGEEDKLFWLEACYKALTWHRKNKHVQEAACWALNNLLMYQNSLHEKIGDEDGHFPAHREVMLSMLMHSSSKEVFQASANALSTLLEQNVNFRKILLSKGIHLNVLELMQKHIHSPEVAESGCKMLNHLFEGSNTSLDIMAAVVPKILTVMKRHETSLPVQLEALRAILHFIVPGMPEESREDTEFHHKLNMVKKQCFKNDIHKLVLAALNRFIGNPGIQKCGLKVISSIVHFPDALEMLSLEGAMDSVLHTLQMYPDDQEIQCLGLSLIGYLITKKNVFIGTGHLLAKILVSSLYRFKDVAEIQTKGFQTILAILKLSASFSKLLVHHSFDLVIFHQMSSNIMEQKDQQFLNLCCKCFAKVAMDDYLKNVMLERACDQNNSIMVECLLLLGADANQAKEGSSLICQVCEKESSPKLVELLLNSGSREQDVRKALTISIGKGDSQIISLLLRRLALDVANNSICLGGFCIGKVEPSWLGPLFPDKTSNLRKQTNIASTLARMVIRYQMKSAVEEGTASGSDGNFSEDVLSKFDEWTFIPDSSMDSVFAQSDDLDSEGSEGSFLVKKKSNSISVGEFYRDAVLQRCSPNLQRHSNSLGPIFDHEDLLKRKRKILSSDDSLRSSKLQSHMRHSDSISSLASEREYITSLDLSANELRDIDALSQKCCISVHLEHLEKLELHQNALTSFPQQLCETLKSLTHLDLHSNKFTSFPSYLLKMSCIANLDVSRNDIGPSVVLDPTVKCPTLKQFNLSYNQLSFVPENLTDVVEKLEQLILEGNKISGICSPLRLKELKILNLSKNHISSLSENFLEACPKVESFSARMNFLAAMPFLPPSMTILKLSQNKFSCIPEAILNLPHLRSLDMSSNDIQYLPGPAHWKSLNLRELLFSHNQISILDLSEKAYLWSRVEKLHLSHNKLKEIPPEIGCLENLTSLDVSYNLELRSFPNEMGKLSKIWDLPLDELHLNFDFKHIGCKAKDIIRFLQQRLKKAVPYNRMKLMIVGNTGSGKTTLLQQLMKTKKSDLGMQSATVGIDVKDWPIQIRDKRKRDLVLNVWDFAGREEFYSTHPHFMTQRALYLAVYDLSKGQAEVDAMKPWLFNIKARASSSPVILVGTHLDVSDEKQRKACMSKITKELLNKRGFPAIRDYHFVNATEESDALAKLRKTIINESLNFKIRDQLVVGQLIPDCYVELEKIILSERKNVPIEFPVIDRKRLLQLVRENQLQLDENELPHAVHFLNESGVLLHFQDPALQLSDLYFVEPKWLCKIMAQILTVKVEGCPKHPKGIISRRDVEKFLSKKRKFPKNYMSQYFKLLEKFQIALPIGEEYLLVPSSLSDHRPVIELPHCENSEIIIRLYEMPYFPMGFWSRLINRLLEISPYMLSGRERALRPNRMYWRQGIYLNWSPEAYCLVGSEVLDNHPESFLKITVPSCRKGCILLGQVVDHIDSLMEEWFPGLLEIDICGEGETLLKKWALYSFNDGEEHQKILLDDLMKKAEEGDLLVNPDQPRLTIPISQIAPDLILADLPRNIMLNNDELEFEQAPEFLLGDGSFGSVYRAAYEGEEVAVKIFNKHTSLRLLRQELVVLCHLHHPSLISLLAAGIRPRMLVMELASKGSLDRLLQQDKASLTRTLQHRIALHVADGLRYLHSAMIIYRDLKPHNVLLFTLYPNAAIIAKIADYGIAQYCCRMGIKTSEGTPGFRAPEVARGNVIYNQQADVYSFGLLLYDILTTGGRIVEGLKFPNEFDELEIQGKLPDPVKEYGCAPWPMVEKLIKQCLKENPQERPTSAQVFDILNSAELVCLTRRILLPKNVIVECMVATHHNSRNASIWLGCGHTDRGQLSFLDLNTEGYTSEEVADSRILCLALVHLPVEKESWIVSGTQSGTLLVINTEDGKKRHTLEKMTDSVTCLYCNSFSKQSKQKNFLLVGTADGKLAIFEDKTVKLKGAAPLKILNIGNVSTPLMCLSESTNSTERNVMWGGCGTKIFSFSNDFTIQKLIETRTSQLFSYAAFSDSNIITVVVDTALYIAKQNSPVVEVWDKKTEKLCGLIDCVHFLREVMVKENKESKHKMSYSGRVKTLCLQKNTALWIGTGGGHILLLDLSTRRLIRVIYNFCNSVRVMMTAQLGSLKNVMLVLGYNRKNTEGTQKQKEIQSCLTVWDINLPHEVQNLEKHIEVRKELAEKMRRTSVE

SMILES: CCOc1cc(C(=O)N2CCC(N3CCN(C)CC3)CC2)ccc1Nc1ncc2c(n1)N(S(C)(=O)=O)c1ccccc1C(=O)N2C [AX15836, reference compound]
IC50 (LRRK2): 942 ± 569 nM

SMILES: CCC(C)N1c2ccccc2C(=O)N(C)c2cnc(Nc3ccc(C(=O)N4CCC(N5CCN(C)CC5)CC4)cc3OC)nc21 (stereo not drawn) [JWG-071]
Calc ΔErac ([1]; calculated energy barrier of interconversion): 15.9 kcal/mol
Tco (coalescence temperature) ([1]; variable temperature 1H NMR in DMSO-d6): 60 °C
IC50 (BRD4 (BD1) [2]; [10]): 6.31 ± 1.93 µM
IC50 [3]: > 10 µM
selectivity for ERK5 relative to DCAMKL2 (DCAMKL2 [4]): 2.5 folds
selectivity for ERK5 relative to LRRK2 (LRRK2; in vitro biochemical enzyme assays): 1.2 folds
IC50 (LRRK2; [11]): 109 ± 14 nM
EC50 (ERK5 [5]; read-out: Cellular EC50 (ERK5), EGF-stimulated autophosphorylation of ERK5 in Hela cells, average of 2 replicates ± SD): 0.02 ± 0.003 µM
improved ERK5 activity compared to XMD17–109 (ERK5-IN-1) (ERK5 [6]): 2 fold
IC50 (ERK5 [6]): 88 ± 5 nM
IC50 (BRD4 (BD1) [7]; [12]): 5.42 ± 0.18 µM
Ambit score (ERK5) (ERK5 [8]): less than 10%
Ambit score (DCAMKL2) (DCAMKL2 [9]): less than 10%

Now from value to compound:

IC50 (BRD4 (BD1) [2]; [10]): 1.1 ± 0.05 µM
IC50 (LRRK2; [11]): > 3300 nM
IC50 (ERK5 [6]): > 10000 nM
BROMOscan binding among BET family (panel of 32 bromodomains): strong binding
BROMOscan binding outside BET family (panel of 32 bromodomains): no binding
decrease of activity against BRD4 compared to the pyrimidine analogs XMD11–50 and JWG-047 (BRD4 (BD1) [7]; pyridine vs pyrimidine core): 4–8 fold
IC50 (BRD4 (BD1) [7]; read-out: BRD4 IC50, value as stated in text): 1 µM
IC50 (BRD4 (BD1) [7]; [12]): 1.08 ± 0.05 µM
SMILES: CC(C)Oc1cc(C(=O)N2CCC(N3CCN(C)CC3)CC2)ccc1Nc1ccc2c(n1)N(C1CCCC1)c1ccccc1C(=O)N2C [JWG-115]

IC50 (LRRK2): 3.4 ± 1.7 nM
SMILES: COc1cc(C(=O)N2CCC(N3CCN(C)CC3)CC2)ccc1Nc1ncc2c(n1)N(C)c1ccccc1C(=O)N2C [XMD11–50 (LRRK2-IN-1)]

IC50 (BRD4 (BD1) [2]): 0.68 ± 0.03 µM
IC50 (BRD4 (BD1) [7]): 0.217 ± 0.008 µM
SMILES: CCOc1cc(C(=O)N2CCC(N3CCN(C)CC3)CC2)ccc1Nc1ncc2c(n1)N(C1CCCC1)c1ccccc1C(=O)N2C [XMD17–109 (ERK5-IN-1), reference compound]
